{"source": "paper PMC6544545", "about": "(Nature microbiology, 2018)", "key": {"E. coli mutant strains": {"test_system": "E. coli mutant strains", "test": "Relative MIC measurement of mutant and evolved strains", "format": "cell-based, Escherichia coli"}, "[1]": {"test_system": "E. coli K12 wild-type and antibiotic-resistant strains", "test": "Antibiotic-PGLA combination screen", "format": "cell-based, Escherichia coli", "conditions": "Loewe additivity, EC90%", "how_it_was_run": "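E. coli K12 BW25113 wild-type and 21 strains adapted to one of 10 antibiotics were tested. Single agents ran as 1.6-fold 8-step dilutions spanning 10.5x below to 2.6x above each strain's MIC, plus dilution series at 7 antibiotic:peptide ratios (7:1 to 1:7). Wells received 5×10^4 cells from overnight culture, then 24 h at 30°C, 300 rpm, OD600. Expected (Loewe) and measured EC90% gave CIr per ratio; CI is the mean of the 7 CIr values.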"}, "[2]": {"test_system": "antibiotic-resistant bacteria", "test": "Antibiotic MIC in the presence of subinhibitory PGLA", "format": "cell-based, Escherichia coli", "conditions": "tetracycline (TET) resistant strain; ½ MIC PGLA (MIC against the wild-type)", "how_it_was_run": "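Each level was tested alone and alongside MIC determination of the antibiotic the strain was adapted to. Growth with peptide alone was scored as growth rate.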"}, "wild-type E. coli": {"test_system": "wild-type E. coli", "test": "Experimental evolution of resistance followed by MIC measurement", "format": "cell-based, Escherichia coli"}, "[3]": {"test_system": "60 antibiotic-resistant Escherichia coli strains", "format": "cell-based"}, "[4]": {"test_system": "antibiotic-resistant E. coli strains", "test": "Membrane integrity measurement", "format": "cell-based, Escherichia coli", "conditions": "sensitive strains could not grow on medium with 6% bile acid", "how_it_was_run": "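Bile acid sensitivity came from the high-throughput screen in MS medium. About 103 bacteria/ml were pin-inoculated and grown 24 h at 30°C, 300 rpm, with OD600 read once. Resistant strains ran in 4 replicates and wild-type in 12 on the same plate, and growth arrest was scored per well. Strains unable to grow with 6% bile acid were grouped as sensitive.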"}, "CAP18-resistant bacteria": {"test_system": "CAP18-resistant bacteria", "test": "Susceptibility of CAP18-resistant evolved bacteria to antibiotics", "format": "cell-based", "conditions": "preliminary results"}}}
{"compound": "O=C1CN(/N=C/c2ccc([N+](=O)[O-])o2)C(=O)N1", "note": "[nitrofurantoin]", "values": [{"measurement": "effect of ompC loss-of function mutation on susceptibility", "setting": "E. coli mutant strains; ompC mutation inserted into wild-type E. coli", "result": "conferred resistance"}]}
{"compound": "Peptide Glycine-Leucine Amide [PGLA]", "values": [{"measurement": "interaction of PGLA with tetracycline (TET), wild-type strain", "setting": "[1]; E. coli K12 wild-type, 0.86<CI<1.14 no interaction", "result": "no interaction"}, {"measurement": "interaction of PGLA with tetracycline (TET), tetracycline-resistant strain TET3", "setting": "[1]; TET3, CI≤0.86 synergism", "result": "strong synergism"}, {"measurement": "susceptibility of the marR single point mutant (marR*)", "setting": "E. coli mutant strains; marR mutation in E. coli BW25113 or E. coli ATCC 25922", "result": "collateral sensitivity"}, {"measurement": "growth rate reduction by the peptide applied alone", "setting": "[2]", "result": 40, "unit": "%"}, {"measurement": "evolution of resistance to the peptide", "setting": "wild-type E. coli; laboratory evolution, 160 generations", "result": "marginal"}, {"measurement": "cross-resistance between PGLA and ciprofloxacin or tetracycline in evolved lines", "setting": "wild-type E. coli; laboratory-evolved lines", "result": "no substantial cross-resistance"}]}
{"compound": "bactenecin 5 (RFRPPIRRPPIRPPFYPPFRPPIRPPIFPPIRPPFRPPLGPFP; Bactenecin-5; UniProt P19660 131-173, looked up) [BAC5]", "values": [{"measurement": "interaction of tobramycin-resistant strains with the peptide", "setting": "[3]; tobramycin-resistant E. coli strains", "result": "cross-resistance rather than collateral sensitivity"}]}
{"compound": "bile acid", "values": [{"measurement": "percentage of antibiotic-resistant strains more susceptible than the wild-type", "setting": "[4]", "result": 75, "unit": "%"}]}
{"compound": "cecropin P1 [CP1]", "values": [{"measurement": "collateral sensitivity of antibiotic-resistant strains towards the peptide", "setting": "[3]; 60 laboratory-evolved antibiotic-resistant E. coli strains", "result": "rarely show collateral sensitivity"}]}
{"compound": "rabbit 18-kDa cationic antimicrobial protein [CAP18]", "values": [{"measurement": "consequence of evolving resistance to the peptide", "setting": "CAP18-resistant bacteria", "result": "collateral sensitivity to several conventional antibiotics"}]}
